According to the RNAGym collection of RNA variant scans (doi:10.1126/science.aae0568):
Fewer inactive variants are shown than the library holds.

B1: tRNA (parent)
chain: GUUCCGUUGGCGUAAUGGUAACGCGUCUCCCUCCUAAGGAGAAGACUGCGGGUUCGAGUCCCGUACGGAACG

Variants of: B1
Test: yeast fitness relative to wild type (ratio to wild type); higher = fitter; tRNA-Arg(CCU), competitive growth, 37 C, YPD
Summary of the method: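 The tRNA-Arg(CCU) gene variants were made by chemical synthesis with a 3% per-site mutation rate at 69 sites and inserted at the native genomic locus of Saccharomyces cerevisiae. After pooling, the strains were competed in YPD at 37°C for 24 hours in six parallel replicates. Gene amplicons from the start population and each end population were read by 100-nucleotide paired-end sequencing, and Darwinian fitness relative to wild type was taken from genotype frequency changes. Genotypes needed ≥ 100 starting reads, and estimates < 0.5 were set to 0.5.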

Variant	yeast fitness
U54C U59C	0.714
U54C U59A	0.82
C55U C60A A65U	≤ 0.5
G51A A57G	0.819
G52A C61U	0.886
C55A G68U A69U	≤ 0.5
G52C U64A	0.573
G51C G58A	0.789
G52C A65C	0.907
G52C A65U	0.614
G52C A65G	0.613
U54C A65C	0.862
U54C A65G	0.97
U53C C60U A69C	0.57
U54C G67U	0.798
G51A U53G G68A	≤ 0.5
G51C U54A A57C	0.859
U54G C66U	0.653
U54G C66A	0.549
C55U A69U	0.684
C55U A69G	0.802
G52A U59A A69C A70C	0.609
G52C G56A C62U	0.653
U54C C55G	0.654

Variant	yeast fitness
G52U	0.785
G52A	0.696
G52C	0.635
G50U C62U A69C	0.661
C55U C66G A70C	≤ 0.5
G52C A70U	0.804
G52A C55G	0.561
G52A C55U	0.561
G52A C55A	0.581
U54C C62A	0.595
U53A C55A	0.756
G51A C55U	0.633
G51A A65U	0.66
G51A A65G	0.852
G51A A65C	0.75
G52A U64C	0.789
U53G G63C A69C	≤ 0.5
G51C A57G C61U A65C	≤ 0.5
C55A A69U	0.694
G50U C61A	≤ 0.5
U53G G58C	0.716
C55G C60G C66U	≤ 0.5
G51C G52C U59A	0.614
U54A	0.659

Variant	yeast fitness
U54G	0.641
U54C	0.806
G52C C60U	0.533
G52C C60A	0.641
U54C C62U G68C	≤ 0.5
G51C C66U	0.565
G51C C66A	≤ 0.5
G51A C62G	0.621
G51A C62U	0.763
G51A C62A	0.561
G51C A57C	0.551
G51C A57U	0.691
G51C A57G	0.52
G51A U53C	0.745
G52C G63A A69G	≤ 0.5
G52C A57C G63C	0.519
G52A C60G	≤ 0.5
G52A C60A	0.696
G52A G68U	0.653
G52A G68C	0.744
G50C G58A C66U	0.538
C55G C60U G68C	≤ 0.5
G52A G58C A70G	≤ 0.5
C55A G58C C66G	0.623

Variant	yeast fitness
U54G A65G G68U A70C	≤ 0.5
G52C A69C	0.687
U54A C55G A65C	0.627
G50U A69U	1.02
C55G A57U A65C	≤ 0.5
U53G A57U	0.626
U53G A57C	≤ 0.5
G51C A69U	0.624
G52C C62G	0.646
G52C C62A	0.596
G52A A70C	0.675
G52A A65U	0.631
G52A A65G	0.86
U53C A65C	0.878
U53C A65U	0.788
U53C A57G C66U	≤ 0.5
U53C A65U C66U	≤ 0.5
U54C C55G A57U C62U	≤ 0.5
C55G U59G	0.566
G51A U59A	0.696
C55U G58A G67A	0.546
G51C C62U A70U	≤ 0.5
U54A A65U C66U	≤ 0.5
G51C A70U	0.662

Variant	yeast fitness
U53C A69U	0.997
C55G G63C G67C	0.532
G52A G58A	0.69
G52A G67U	0.619
G52A G67C	0.796
G50C U59C	0.721
G51A C55U G58A	0.606
G51A A69U A70G	0.543
G52C C55A	≤ 0.5
G52C C55G	0.843
G52C C66U	0.547
G51C U54C A57G	≤ 0.5
U54A U59C	0.613
C55U G58C	0.842
G51A A57G A65G C66U	≤ 0.5
G50C G63A	0.773
C55A A57C U64C A65U	0.527
C55U C60U	0.584
U53A C62U	0.827
C55G C60A C62A G68A A69U	≤ 0.5
U54C C60U	0.546
C55U G56A	0.735
G52A A57C A70G	0.524
G50C U54C A57G	≤ 0.5

Variant	yeast fitness
U53A A70G	0.594
C55A C62G A69C	≤ 0.5
G51C C62G	0.528
G51C C62U	0.668
G52A A69U	0.853
G52A A57U C61G	≤ 0.5
U54C A69G A70G	0.566
C55G G56A C61U	≤ 0.5
G52A C55G A69U	≤ 0.5
C55U C61G	≤ 0.5
C55U C61A	0.524
G51C U59C	0.523
U53C A57U U59A C66U	0.535
C55A C60A	0.624
C55A C60U	0.525
U53A C61U U64A	≤ 0.5
C55A A65C G68A	≤ 0.5
U54A G67A	0.656
C55G A57U C62U C66U	≤ 0.5
C55G G68A	0.604
G51A U59A C61U G67A	≤ 0.5
G51U U53A	0.657
C55A C61G	≤ 0.5
G52A U59A	0.666

Variant	yeast fitness
G52A C62U G63A	≤ 0.5
G51C U64C	0.941
G51A A70U	0.935
G52C G67C	0.555
G51A	0.917
G51C	0.612
G51U	0.843
G52A C66U	0.706
G52A C66A	0.649
G51A C61A C66A	≤ 0.5
U53A A65G	0.571
U53A A65U	0.601
C55U	0.721
C55G	0.695
C55A	0.656
G52A U59A A69C	0.571
C55U C66G	0.668
U53A G58U C61U C62A	≤ 0.5
U54G C62G	0.559
G51C C55G C62A	≤ 0.5
G51C U54C C66U	≤ 0.5
U53C A57C C66U	≤ 0.5
G52A G56C A65U	≤ 0.5
U53A A57G	0.556

Variant	yeast fitness
C55U G63A A70U	0.551
U54C C61A	0.776
U54C C61G	0.713
U54C C61U	0.868
C55U A65C	0.754
C55U A65G	0.623
U54C A69C	0.965
U54C A69U	0.986
U54A C55A C66G A70C	≤ 0.5
U54C C66A	0.595
U54G C61A	≤ 0.5
U54G C61G	≤ 0.5
G52A A57G G58A A70U	≤ 0.5
C55A A70C	0.807
U53A G67U G68A	≤ 0.5
G51A C66A	0.555
G51A C66U	0.82
U54A A65C	0.724
G50C U53A A57U A65U	0.57
G51A G52C C61U	0.536
C55U A57C	0.584
C55U A57G	0.747
G50C U64C	0.967
G52A C61A A69U	≤ 0.5

Variant	yeast fitness
C55U G58C A69U	0.537
C55G A70G	0.673
G51C G63A	0.611
U54A C61G A69C	0.57
C55U C61A A65U	0.581
C55U C61A A65G	≤ 0.5
G51C C62G G68A	0.715
C55A G56C G67C	0.574
C55A C66A	0.541
G50C U54C C62G	0.622
U54G C61G A65U	0.596
G51A C62G C66U	≤ 0.5
G51A G67U	0.709
G51A G67A	0.872
G51A G67C	0.857
C55A A57U C66U	0.574
G50U G67A	0.821
G50C U53C U54A	≤ 0.5
U54A C60G C66U	≤ 0.5
C55A G68A	0.674
U54A A70U	0.768
U54A A70G	0.702
G52C A65C A70G	0.515
C55U C62G C66A	0.53

Variant	yeast fitness
G51A A57C C66U	0.59
U53C	0.875
U53A	0.653
U53G	0.629
C55G C60A C66A	≤ 0.5
G52C G68C	0.639
G51A A57C U59C	≤ 0.5
C55G C62U	0.626
G52A G56U A70U	≤ 0.5
U53C G58A	1.02
U53C U59A	0.731
G50U A65G A70C	0.59
G50U	0.961
U54A C55U	0.615
G50U U59G	0.796
U54C A57U C60A G68C	≤ 0.5
G51A U53A A69C	≤ 0.5
U54A A69C	0.658
G51A G52A	0.571
U53A C61G	≤ 0.5
U53A C61A	0.509
U53C C61G G67A A69C	0.552
G52C C61G	≤ 0.5
U54A U64C	0.683

Variant	yeast fitness
U53A A57U A65U	0.725
U53G C66A	≤ 0.5
U53G U64C	0.669
U54C A57G C60G	0.787
U54G C61G C62U A65U	≤ 0.5
U53A G56C C60A A70G	0.58
G51A C61U C66G	≤ 0.5
U54G C60U	≤ 0.5
U53A G63A	0.618
U53A C66A	≤ 0.5
C55G U59A G63A	0.673
G51A C55G G68C	≤ 0.5
U53A G56A	0.636
U54C A57G	0.919
U54C A57C	0.619
G52A A57U	0.516
G52A A57C	0.789
G52A G63A G67A	0.553
G51A C55U A65U	≤ 0.5
G50C G58C	0.722
U54A G67C G68A	≤ 0.5
U54G A65U	≤ 0.5
U54C U64A A69U	0.698
G52C G63A	0.642

Variant	yeast fitness
C55U C62A	0.627
G51A G63A	0.739
G51A G63C	0.693
C55G C66U A69C	≤ 0.5
G51U A57G	0.642
C55A C62U C66U	0.517
G51C G56A C62G C66A A70G	≤ 0.5
G51A U59A C62G	≤ 0.5
C55A U59A	0.513
U54A U59C U64C	≤ 0.5
U54A G56C	0.691
C55U G63A C66G	≤ 0.5
G51C U54A G56C	≤ 0.5
C55U A70C	0.938
C55U A70U	0.715
U54A C62U A65G G68A	≤ 0.5
G50C G58U G68U A69G	0.508
G51C C61G	1.04
U54A C61U	0.715
U54C G56A C62A	≤ 0.5
U54A C62U	0.59
C55A A57U	0.694
C55A A57C	0.597
C55A A57G	0.671

Variant	yeast fitness
C55G C60U	≤ 0.5
G51C G67A	0.572
G51C G67U	0.504
C55A C62U	0.685
C55G A65G	0.528
C55G A65C	0.529
C55G A65U	0.692
U53G G56C C60A	≤ 0.5
G51A G68C	0.671
U54C G56C G58A	0.55
G52A U53A C66U	≤ 0.5
C55G A57C	0.713
C55G A57G	0.638
G51A C61U	1.11
G51A C61A	0.536
G51A C61G	0.588
G52C U54C	0.608
U53A G68A	0.574
G51A A69U	0.738
C55A G56C	0.522
G52C U53C G67C	≤ 0.5
U54C G56C	0.593
C55G C61G	≤ 0.5
C55G U64C	0.679

Variant	yeast fitness
C55A G67C	0.686
G52A G58A A65G	0.684
G52C A57U	0.514
G51C A65U	0.597
G51C A65C	0.71
C55G C66A	0.546
C55G C66U	0.585
U54A C66A	0.528
U54A C66U	0.729
U54G A65U G67A	0.545
G51C C55U	≤ 0.5
U54C G63A	0.701
C55A A57C G68C	0.5
G51A U59A G67C	≤ 0.5
G52C A69U A70U	≤ 0.5
U53A G67C	0.664
C55U C61A G68C	≤ 0.5
U53C C60U	0.638
G50C U53C C55U	0.528
G52A U54C	0.589
G51U C61U	0.747
G51C G68C	0.641
